Rad51 HR inh – blocks human Rad51 in homologous recombination; Q06609; hRad51 DNA strand exchange, fluorescence dequenching; inhibition, % at 10 µM; 200,000 tested, 0.085% active; AID 1385;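 active means inhibition above 40% at the single screening dose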;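 further: 0% = DMSO control wells and 100% = blanks with heterologous ssDNA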
Target sequence (Q06609 whole entry, looked up): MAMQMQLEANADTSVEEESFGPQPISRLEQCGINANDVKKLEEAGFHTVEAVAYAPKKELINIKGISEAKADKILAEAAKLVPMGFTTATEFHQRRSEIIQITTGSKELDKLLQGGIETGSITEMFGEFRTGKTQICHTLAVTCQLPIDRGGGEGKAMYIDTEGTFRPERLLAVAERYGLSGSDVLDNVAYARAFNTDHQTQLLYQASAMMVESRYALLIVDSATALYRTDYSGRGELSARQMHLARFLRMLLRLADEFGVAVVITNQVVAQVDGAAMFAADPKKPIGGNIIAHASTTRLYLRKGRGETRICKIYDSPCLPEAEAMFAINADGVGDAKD
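material = hRad51 filaments on single-stranded DNA | reagent = Donor/quencher-labelled 47-bp dsDNA substrate | compound = 10 µM final, single point | schedule = strand-exchange reaction 15 min at room temperature | measured by = fluorescein emission 520 nm, excitation 485 nm | read-out basis = % inhibition versus plate control and blank means | benchmarks = plate controls and plate blanks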
Lmaj promast – reduces viability of Leishmania major promastigotes; 200,000 tested, 9% active; AID 1063; resazurin fluorescence viability; inhibition, % at 10 µM; in the data active means inhibition above about 50%;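 further: promastigotes grown with compound for 44 hours at 28 °C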
m-calpain inh – calpain II (pig) inhibition | 220,000 tested, 0.37% active | inhibition, % at 16 µM | AID 1236 | purified calpain II, fluorogenic peptide substrate, 30 min;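 active means inhibition above about 50%, limit read from the data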
WT yeast gro inh – growth inhibition of WT yeast, mitochondrial fusion screen | mitochondrial fusion phenotypic screen, WT strain | inhibition, % at 10 µM | 190,000 tested, 2.1% active | AID 1362; in the data active means inhibition above about 58%; tested in S. cerevisiae
PMI activator – activators of human phosphomannose isomerase. 190,000 tested, 0.005% active. AID 1214. purified human PMI, coupled resazurin fluorescence, 20 min; hits give high values; 1 = vehicle control, 0 substrate-free wells. activation factor at 20 µM;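 active means activation factor of 2 or more at 20 µM, relative to plate controls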
PMI act satM6P – increases human PMI activity with near-saturating mannose 6-phosphate. P34949. coupled PMI enzyme assay, resazurin fluorescence, 20 min; hits give high values; 1 = untreated enzyme, 0 = substrate-free blank. activation factor at 20 µM. 190,000 tested, 0.34% active;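 active means activation factor of 2 or more at 20 µM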
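Test system: human phosphomannose isomerase with PGI, G6PDH, diaphorase coupling enzymes; Amount: PMI at 15 ng/mL final; Reagent: Mannose-6-phosphate 1.0 mM (near-saturating) plus 0.22 mM NADP+; Timing: 20 min, room temperature; Technique: resorufin fluorescence at Ex 544/Em 590 nm; Dosing: 20 µM single dose.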
* hit, by the source's call; / = not tested or not shown. The list is not random: actives were taken first. Their share in the collection is about 9.8%.

SMILES | Rad51 HR inh | Lmaj promast | m-calpain inh | WT yeast gro inh | PMI activator | PMI act satM6P
CCN(CC)CCNC(=O)c1ccc(N2CCCCC2)c(NS(=O)(=O)c2ccc(C)cc2)c1 | 2.8 | 100.5* | -103.2 | 16.3 | 0.9 | 1
O=C(CN1CCOCC1)Nc1scc2c1c(=O)oc1ccccc12 | -22.4 | / | -28.9 | / | / | /
Fc1ccc(-c2nnn3c2nc(NCc2ccccc2)c2ccccc23)cc1 | -9.8 | / | -187.3 | / | / | /
COc1ccc(Cl)cc1C(=O)Nc1ccc(NC(=O)c2ccco2)cc1 | -6.5 | -5.0 | -136.4 | -5.1 | 0.9 | 1
CNCCOc1ccc(Cl)c(Cl)c1 | 6.4 | -1.4 | -35.8 | -5.9 | 1 | 1.1
Cc1ccc(C2NC(c3ccc(C)cc3)C(C)C(=NO)C2C)cc1 (stereo not drawn) | -1.5 | 7.9 | -10.3 | 83.0* | 0.8 | 0.8
Cc1ccc(S(=O)(=O)N2CCC(C(=O)N[C@@H](Cc3ccccc3)C(=O)O)CC2)cc1 | -3.6 | 54.1* | 11.8 | -8.9 | 0.9 | 1
CCCCNC(=O)CC(C(=O)N1CCc2ccccc21)n1ccnc1 (stereo not drawn) | -2.4 | 88.2* | -0.6 | / | 1.1 | 1.1
O=[N+]([O-])c1ccccc1S(=O)(=O)Oc1ccc(/C=N/n2cnnc2)cc1 | -4.1 | 37.0 | 24.7 | -5.6 | 1.1 | 1.1
CCOc1cccc2cc(-c3csc(NC(=O)CCC(=O)NCCCN4CCC(C)CC4)n3)c(=O)oc12 | 28.1 | 62.0* | -117.9 | 5.3 | 1 | 1
CCOC(=O)N/N=C(C)/C=C/c1ccccc1 | -0.1 | -1.8 | -0.6 | -11.7 | 1 | 1.1
CCN(CC)S(=O)(=O)c1ccc(OC)c(NC(=S)Nc2cccc(C)c2)c1 | 5.7 | 98.3* | 9.9 | -45.3 | 0.8 | 0.9
c1csc(C(c2nnnn2C2CCCCC2)N2CCN(c3nc4ccccc4s3)CC2)c1 (stereo not drawn) | -4.3 | 93.4* | -69.0 | 24.0 | 1 | 1
Cc1cc(C)n(-c2cccc(CN3CCC(CO)(Cc4ccccc4)CC3)c2)n1 | 14.7 | 9.4 | -21.1 | 15.8 | 0.8 | 0.9
Cc1ccc(NC(=S)NCc2ccccn2)cc1 | -5.5 | 50.1* | -32.6 | 6.5 | 1 | 1
CC(C)(C)NC(=O)NC(=O)COC(=O)c1cc[n+]([O-])cc1 | 14.3 | -7.9 | 12.4 | 8.1 | 1 | 0.8
COc1ccccc1NC(=S)NCCSc1ccc(Cl)cc1 | -1.8 | 7.6 | 25.8 | 78.0* | 0.9 | 0.9
Cc1cccc(NC(=O)CCN2CCN(C/C=C/c3ccccc3)CC2)c1 | 5.7 | 91.2* | -37.5 | 12.3 | 1.1 | 1.1
CCN(CCCNC(=O)CC(C(=O)N1CCc2ccccc21)n1ccnc1)c1cccc(C)c1 (stereo not drawn) | -4.2 | 99.8* | -13.3 | -2.9 | 0.9 | 0.8
NC(=O)C1CCN(C(=O)COc2ccc(Nc3ccccc3)cc2)CC1 | -2.3 | / | -5.2 | / | / | /
O=C(N/N=C/c1c(F)c(F)c(F)c(F)c1F)c1cccc(S(=O)(=O)N2CCOCC2)c1 | 2.5 | -1.9 | -24.1 | 5.0 | 1.1 | 1.1
O=S(=O)(c1ccccc1)N1CCC(N2CCCCCC2)CC1 | 0.4 | 1.7 | 10.2 | -3.1 | 1.1 | 1.1
Cc1ccc(NC(=O)COC(=O)[C@H](C)N2C(=O)C3CC=CCC3C2=O)cc1S(=O)(=O)N(C)C (stereo partly drawn) | -6.1 | 4.0 | 1.4 | -0.5 | 1 | 1
COC(=O)C1=C(C)NC2=C(C(=O)CCC2)C1c1cn(Cc2ccc(Cl)cc2Cl)nc1-c1ccccc1 (stereo not drawn) | 11.9 | 56.8* | -223.3 | -8.5 | 0.8 | 0.9
COC(=O)CSc1nnc(NC(=O)/C=C\c2ccc3c(c2)OCO3)s1 | 0.4 | 99.9* | 23.4 | -13.7 | 1.1 | 1.1
SMILES | Rad51 HR inh | Lmaj promast | m-calpain inh | WT yeast gro inh | PMI activator | PMI act satM6P
NNC(=O)Cn1c(-c2ccccc2)cc(=O)n2ncnc12 | 8.5 | / | -20.1 | / | / | /
CC(=O)Oc1c(Cl)cc(Cl)cc1/C=C/c1ccc2ccccc2n1 | 3.3 | 7.6 | 6.8 | 83.0* | 0.9 | 0.9
C=CCN(c1ccccc1)S(=O)(=O)c1cccc2cccnc12 | / | / | 7.8 | / | / | /
CCN(CC)CCOc1ccc(/C(=C(/Cl)c2ccccc2)c2ccccc2)cc1 | 18.2 | 100.4* | 4.8 | 97.6* | 1 | 1.1
CCCCNC(=S)N/N=C/c1ccc(C)s1 | / | 48.7 | 41.3 | 10.1 | 1 | 1.1
CCN(CC)C(=O)C1CCCN(c2ccc([N+](=O)[O-])cc2/C=N/NC(=O)c2cccc(Br)c2)C1 (stereo not drawn) | -2.4 | 40.8 | -120.3 | -4.3 | 0.8 | 0.8

Screens as filed in PubChem.
